Legend:
143B = test: Antiproliferative activity against human 143B cells after 48 hrs by MTT assay; format: functional, cell-based
HCT-116 = test: Antiproliferative activity against human HCT116 cells after 48 hrs by MTT assay; format: functional, cell-based; details: for IC50: HCT-116, 48 h
In short: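 Cells grown in RPMI 1640 with 10% FBS; about 4×10^3 cells per well seeded, held 24 h at 37°C in 5% CO2, then exposed to compounds at six concentrations (0.001–100 μM) for 48 h. MTT added at 0.5 mg/mL final for 4 h at 37°C, formazan dissolved in DMSO, absorbance read at 540 nm.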

MCF7 = test: Antiproliferative activity against human MCF7 cells after 48 hrs by MTT assay; format: functional, cell-based; details: for IC50: MCF7, 48 h
[1] = biological target: Cathepsin S (Homo sapiens) (UniProt P25774); test: Inhibition of Cathepsin-S (unknown origin) at 5 uM preincubated for 15 mins followed by Ac-Lys-Gln-Lys-Leu-Arg-AMC addition measured after 30 mins by fluorescence assay relative to control
Cathepsin S (Homo sapiens), sequence (P25774 115-331 limits assumed): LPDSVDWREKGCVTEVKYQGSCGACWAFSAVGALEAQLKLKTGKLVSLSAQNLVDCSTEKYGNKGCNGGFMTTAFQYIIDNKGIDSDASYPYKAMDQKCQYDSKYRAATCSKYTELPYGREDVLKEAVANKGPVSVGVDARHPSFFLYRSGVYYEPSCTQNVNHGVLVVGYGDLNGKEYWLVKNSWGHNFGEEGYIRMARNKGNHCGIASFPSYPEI
In short: (§1)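 Run as for the Cat K assay: enzyme in 50 mM sodium acetate, 2.5 mM EDTA, 1 mM DTT, pH 6.0, compounds screened at 5 μM, 15 min preincubation at 37°C, substrate added, fluorescence (ex 355/em 460 nm) read at 30 min. Substrates: Cat B Z-Arg-Arg-AMC; Cat S Ac-Lys-Gln-Lys-Leu-Arg-AMC; Cat L as for Cat K.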

[2] = biological target: Cathepsin B (Homo sapiens) (UniProt P07858); test: Inhibition of Cathepsin-B (unknown origin) at 5 uM preincubated for 15 mins followed by Z-Arg-Arg-AMC addition measured after 30 mins by fluorescence assay relative to control; in short: as §1
[3] = biological target: Procathepsin L (Homo sapiens) (UniProt P07711); test: Inhibition of Cathepsin-L (unknown origin) at 5 uM preincubated for 15 mins followed by Z-Phe-Arg-AMC addition measured after 30 mins by fluorescence assay relative to control; in short: as §1
Procathepsin L (Homo sapiens), sequence (P07711 114-333 limits assumed): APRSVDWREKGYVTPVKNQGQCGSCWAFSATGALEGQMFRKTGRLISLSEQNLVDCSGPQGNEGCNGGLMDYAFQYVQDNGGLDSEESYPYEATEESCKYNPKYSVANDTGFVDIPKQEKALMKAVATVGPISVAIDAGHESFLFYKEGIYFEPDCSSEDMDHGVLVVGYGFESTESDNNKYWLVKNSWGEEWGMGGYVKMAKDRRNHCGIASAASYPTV

[4] = biological target: T1, Cathepsin K (Homo sapiens) (UniProt P43235); test: Inhibition of recombinant human Cathepsin-K at 5 uM preincubated for 15 mins followed by Z-Phe-Arg-AMC addition measured after 30 mins by fluorescence assay relative to control
T1 sequence (whole entry): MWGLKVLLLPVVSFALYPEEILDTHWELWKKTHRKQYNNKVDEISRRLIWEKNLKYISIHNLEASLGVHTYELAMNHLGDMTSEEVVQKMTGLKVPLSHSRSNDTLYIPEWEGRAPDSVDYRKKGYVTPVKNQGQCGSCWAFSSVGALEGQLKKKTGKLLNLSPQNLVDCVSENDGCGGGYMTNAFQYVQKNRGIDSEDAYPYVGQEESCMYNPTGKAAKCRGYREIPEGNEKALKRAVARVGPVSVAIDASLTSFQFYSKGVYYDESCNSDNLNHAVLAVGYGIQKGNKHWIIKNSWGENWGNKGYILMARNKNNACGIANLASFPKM
In short: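 Recombinant human Cat K (5.5 ng/mL) in 50 mM sodium acetate, 2.5 mM EDTA, 1 mM DTT, pH 6.0, preincubated with compound (5 μM screen) 15 min at 37°C. Reaction started with Z-Phe-Arg-AMC (10 μM, as added). Fluorescence (ex 355/em 460 nm) read after 30 min; inhibition rate calculated from intensity.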

Compound	IC50 (143B) [µM]	IC50 (HCT-116) [µM]	IC50 (MCF7) [µM]	inhibition [1] [%]	inhibition [2] [%]	inhibition [3] [%]	inhibition [4] [%]	Activity (143B)	Activity (HCT-116)	Activity (MCF7)
O=c1[nH]cc(F)c(=O)[nH]1 [FLUOROURACIL]	25.2	8.64	32.6	–	–	–	–	–	–	–
O=C(/C=C/c1ccccc1)c1nc2ccccc2[nH]1	–	–	–	13	10.1	35.4	37.9	–	–	–
CC(C)C[C@H](NC(=O)[C@@H]1O[C@H]1C(=O)O)C(=O)NCCCCN=C(N)N	–	–	–	–	100	100	100	–	–	–
O=C(Nc1cccc(/C=C/C(=O)c2nc3ccccc3[nH]2)c1)c1cc(Cl)cc(Cl)c1	3.66	1.65	> 100	–	–	–	–	–	–	–
Cc1ccccc1S(=O)(=O)Nc1cccc(/C=C/C(=O)c2nc3ccccc3[nH]2)c1	4.06	0.955	4.13	47.8	40	71.3	91.3	–	–	–
O=C(Nc1cccc(/C=C/C(=O)c2nc3ccccc3[nH]2)c1)c1cccc(Br)c1	4.62	1.55	5.21	–	–	–	–	–	–	–
Cc1ccc(C(=O)Nc2cccc(/C=C/C(=O)c3nc4ccccc4[nH]3)c2)cc1	6.56	1.66	9.69	–	–	–	–	–	–	–
O=C(/C=C/c1cccc(NS(=O)(=O)c2ccc(Cl)cc2)c1)c1nc2ccccc2[nH]1	7.45	1.96	3.82	89.3	23.8	58	58.1	–	–	–
O=C(Nc1cccc(/C=C/C(=O)c2nc3ccccc3[nH]2)c1)c1ccc(Br)cc1	7.31	2.23	7	–	–	–	–	–	–	–
Cc1ccc(S(=O)(=O)Nc2cccc(/C=C/C(=O)c3nc4ccccc4[nH]3)c2)cc1	3.22	1.99	3.22	22	34.3	93.8	86	–	–	–
Cc1cccc(S(=O)(=O)Nc2cccc(/C=C/C(=O)c3nc4ccccc4[nH]3)c2)c1	0.791	0.597	0.886	50.1	45.6	92.3	93.5	Dose-dependent effect	Dose-dependent effect	Dose-dependent effect
Cc1cc(C)cc(C(=O)Nc2cccc(/C=C/C(=O)c3nc4ccccc4[nH]3)c2)c1	4.01	1.55	24.6	–	–	–	–	–	–	–
Cc1cc(C)cc(S(=O)(=O)Nc2cccc(/C=C/C(=O)c3nc4ccccc4[nH]3)c2)c1	3.33	1.22	4.57	–	–	–	–	–	–	–
COc1ccc(C(=O)Nc2cccc(/C=C/C(=O)c3nc4ccccc4[nH]3)c2)cc1	6.33	4.88	20.1	–	–	–	–	–	–	–
CC(=O)O[C@H]1C(=O)[C@@]2(C)[C@H]([C@H](OC(=O)c3ccccc3)[C@]3(O)C[C@H](OC(=O)[C@H](O)[C@@H](NC(=O)c4ccccc4)c4ccccc4)C(C)=C1C3(C)C)[C@]1(OC(C)=O)CO[C@@H]1C[C@@H]2O [PACLITAXEL]	–	0.014	–	–	–	–	–	–	–	–
CC(C)(F)C[C@H](C[C@@H](c1ccc(-c2ccc(S(C)(=O)=O)cc2)cc1)C(F)(F)F)C(=O)NC1(C#N)CC1	12.7	> 100	45.4	100	100	71.3	100	–	–	–
COc1cccc(C(=O)Nc2cccc(/C=C/C(=O)c3nc4ccccc4[nH]3)c2)c1	4.61	3.68	17.8	–	–	–	–	–	–	–
O=C(Nc1cccc(/C=C/C(=O)c2nc3ccccc3[nH]2)c1)c1cccc(Cl)c1	3.37	1.12	7.83	19.5	30.5	86	73	–	–	–
O=C(/C=C/c1cccc(NS(=O)(=O)c2cc(Cl)cc(Cl)c2)c1)c1nc2ccccc2[nH]1	5.95	2.84	20	–	–	–	–	–	–	–
O=C(Nc1cccc(/C=C/C(=O)c2nc3ccccc3[nH]2)c1)c1cccc(C(F)(F)F)c1	9.57	3.36	21.5	–	–	–	–	–	–	–
Cc1cccc(C(=O)Nc2cccc(/C=C/C(=O)c3nc4ccccc4[nH]3)c2)c1	4.88	1.42	5.59	45.2	41.3	88.5	78	–	–	–
O=C(Nc1cccc(/C=C/C(=O)c2nc3ccccc3[nH]2)c1)c1ccccc1	8.34	2.44	11.2	–	–	–	–	–	–	–
CCCNC(=O)[C@H]1O[C@@H]1C(=O)N[C@H](C(=O)N1CCC[C@H]1C(=O)O)[C@@H](C)CC	–	–	–	–	100	–	–	–	–	–
O=C(/C=C/c1cccc(NC(=O)c2ccccc2Br)c1)c1nc2ccccc2[nH]1	6.05	1.68	4.52	–	–	–	–	–	–	–
O=C(/C=C/c1cccc(NC(=O)c2ccccc2Cl)c1)c1nc2ccccc2[nH]1	3.69	1.28	4.57	–	–	–	–	–	–	–
Cc1ccccc1C(=O)Nc1cccc(/C=C/C(=O)c2nc3ccccc3[nH]2)c1	8.29	1.87	5.87	–	–	–	–	–	–	–
O=C(/C=C/c1cccc(NS(=O)(=O)c2cccc(Cl)c2)c1)c1nc2ccccc2[nH]1	2.51	0.737	4.16	52.6	15.2	78.9	89.2	–	–	–
Cc1ccc(S(=O)(=O)Nc2cccc(/C=C/C(=O)c3nc4ccccc4[nH]3)c2)cc1C	5.05	2.23	5.86	–	–	–	–	–	–	–
O=C(Nc1cccc(/C=C/C(=O)c2nc3ccccc3[nH]2)c1)c1ccc(Cl)cc1	7.44	2.27	8.41	–	–	–	–	–	–	–
O=C(/C=C/c1cccc(NS(=O)(=O)c2ccccc2Cl)c1)c1nc2ccccc2[nH]1	4.79	0.987	4.28	45.7	32.5	62.9	86.5	–	–	–
